Test results from ChEMBL document CHEMBL2073862, “Localization of organic anion transporting polypeptides in the rat and human ciliary body epithelium” (Exp Eye Res, 2005).

T1: Solute carrier organic anion transporter family member 3A1 (Homo sapiens, UniProt Q9UIG8)
T1 sequence (Q9UIG8 whole entry): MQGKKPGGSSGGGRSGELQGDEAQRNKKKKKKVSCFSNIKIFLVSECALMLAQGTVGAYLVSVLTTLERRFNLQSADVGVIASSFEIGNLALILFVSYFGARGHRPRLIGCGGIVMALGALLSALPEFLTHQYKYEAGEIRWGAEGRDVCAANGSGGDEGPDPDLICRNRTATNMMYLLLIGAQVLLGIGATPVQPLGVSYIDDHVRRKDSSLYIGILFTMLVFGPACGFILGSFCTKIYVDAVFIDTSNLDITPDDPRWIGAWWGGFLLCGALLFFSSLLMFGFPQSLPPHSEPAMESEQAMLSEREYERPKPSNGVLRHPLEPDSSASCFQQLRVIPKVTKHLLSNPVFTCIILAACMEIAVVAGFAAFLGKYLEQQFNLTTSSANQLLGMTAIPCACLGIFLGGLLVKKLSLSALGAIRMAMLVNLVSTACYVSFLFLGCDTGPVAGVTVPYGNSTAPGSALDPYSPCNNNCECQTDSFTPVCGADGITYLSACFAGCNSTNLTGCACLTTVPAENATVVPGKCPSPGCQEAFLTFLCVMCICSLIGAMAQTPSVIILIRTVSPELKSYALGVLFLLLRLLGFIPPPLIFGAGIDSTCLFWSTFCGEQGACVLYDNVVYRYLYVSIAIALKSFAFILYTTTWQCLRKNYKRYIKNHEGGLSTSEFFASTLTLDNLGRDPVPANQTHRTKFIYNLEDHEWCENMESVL

T2: Solute carrier organic anion transporter family member 1C1 (Homo sapiens, UniProt Q9NYB5)
T2 sequence (Q9NYB5 whole entry): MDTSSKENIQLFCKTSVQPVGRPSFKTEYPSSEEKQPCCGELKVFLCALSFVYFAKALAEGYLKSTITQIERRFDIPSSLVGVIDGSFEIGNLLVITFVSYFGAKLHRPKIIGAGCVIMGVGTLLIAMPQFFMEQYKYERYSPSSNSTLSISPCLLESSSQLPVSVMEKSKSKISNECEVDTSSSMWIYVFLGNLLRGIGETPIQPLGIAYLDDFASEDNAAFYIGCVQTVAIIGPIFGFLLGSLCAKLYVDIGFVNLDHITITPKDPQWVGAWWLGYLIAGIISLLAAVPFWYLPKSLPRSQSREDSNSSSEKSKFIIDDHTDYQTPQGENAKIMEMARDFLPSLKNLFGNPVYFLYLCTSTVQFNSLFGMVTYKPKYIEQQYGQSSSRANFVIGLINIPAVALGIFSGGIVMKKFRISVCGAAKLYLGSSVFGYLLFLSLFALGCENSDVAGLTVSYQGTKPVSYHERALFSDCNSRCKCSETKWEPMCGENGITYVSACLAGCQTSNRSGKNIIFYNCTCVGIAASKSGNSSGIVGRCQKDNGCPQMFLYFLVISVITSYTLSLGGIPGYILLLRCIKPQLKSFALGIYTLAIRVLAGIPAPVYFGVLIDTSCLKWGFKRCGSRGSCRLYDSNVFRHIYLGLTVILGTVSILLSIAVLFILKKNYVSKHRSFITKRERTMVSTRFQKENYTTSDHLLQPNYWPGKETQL

T3: Solute carrier organic anion transporter family member 1A2 (Homo sapiens, UniProt P46721)
T3 sequence (P46721 whole entry): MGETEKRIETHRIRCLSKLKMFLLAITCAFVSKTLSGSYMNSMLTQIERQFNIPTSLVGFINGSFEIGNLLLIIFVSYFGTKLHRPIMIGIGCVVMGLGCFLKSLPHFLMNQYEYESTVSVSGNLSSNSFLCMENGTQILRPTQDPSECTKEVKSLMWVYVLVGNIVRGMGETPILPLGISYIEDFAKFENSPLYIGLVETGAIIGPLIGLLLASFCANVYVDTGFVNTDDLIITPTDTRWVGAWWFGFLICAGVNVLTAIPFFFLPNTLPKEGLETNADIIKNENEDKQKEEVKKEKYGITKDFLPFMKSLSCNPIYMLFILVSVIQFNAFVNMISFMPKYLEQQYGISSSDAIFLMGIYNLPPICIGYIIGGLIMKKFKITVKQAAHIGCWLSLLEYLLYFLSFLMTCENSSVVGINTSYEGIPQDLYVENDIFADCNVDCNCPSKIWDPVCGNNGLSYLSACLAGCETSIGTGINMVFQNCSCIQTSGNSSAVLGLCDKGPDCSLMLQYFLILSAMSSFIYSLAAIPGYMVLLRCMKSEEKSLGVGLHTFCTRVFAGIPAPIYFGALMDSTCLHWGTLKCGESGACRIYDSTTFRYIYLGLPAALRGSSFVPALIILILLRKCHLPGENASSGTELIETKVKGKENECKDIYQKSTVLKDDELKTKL

T4: Solute carrier organic anion transporter family member 2B1 (Homo sapiens, UniProt O94956)
T4 sequence (O94956 whole entry): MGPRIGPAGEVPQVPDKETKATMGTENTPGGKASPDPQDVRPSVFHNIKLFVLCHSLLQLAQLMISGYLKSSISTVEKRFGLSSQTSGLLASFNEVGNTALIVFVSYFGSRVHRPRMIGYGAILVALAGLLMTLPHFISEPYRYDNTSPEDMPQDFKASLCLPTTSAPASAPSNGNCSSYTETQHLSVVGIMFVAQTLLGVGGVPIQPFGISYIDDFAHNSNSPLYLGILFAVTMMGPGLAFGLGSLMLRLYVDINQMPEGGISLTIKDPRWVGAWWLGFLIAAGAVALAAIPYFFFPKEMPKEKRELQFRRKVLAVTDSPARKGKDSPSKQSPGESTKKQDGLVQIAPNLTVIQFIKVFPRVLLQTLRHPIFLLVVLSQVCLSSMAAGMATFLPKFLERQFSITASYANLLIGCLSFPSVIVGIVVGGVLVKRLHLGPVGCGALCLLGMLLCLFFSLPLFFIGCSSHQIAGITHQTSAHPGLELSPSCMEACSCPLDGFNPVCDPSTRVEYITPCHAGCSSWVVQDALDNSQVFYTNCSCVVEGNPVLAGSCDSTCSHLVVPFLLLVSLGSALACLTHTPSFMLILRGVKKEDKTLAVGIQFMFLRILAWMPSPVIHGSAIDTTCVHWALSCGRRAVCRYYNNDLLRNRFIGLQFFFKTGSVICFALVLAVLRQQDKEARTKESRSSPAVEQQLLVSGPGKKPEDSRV

T5: Solute carrier organic anion transporter family member 4A1 (Homo sapiens, UniProt Q96BD0)
T5 sequence (Q96BD0 whole entry): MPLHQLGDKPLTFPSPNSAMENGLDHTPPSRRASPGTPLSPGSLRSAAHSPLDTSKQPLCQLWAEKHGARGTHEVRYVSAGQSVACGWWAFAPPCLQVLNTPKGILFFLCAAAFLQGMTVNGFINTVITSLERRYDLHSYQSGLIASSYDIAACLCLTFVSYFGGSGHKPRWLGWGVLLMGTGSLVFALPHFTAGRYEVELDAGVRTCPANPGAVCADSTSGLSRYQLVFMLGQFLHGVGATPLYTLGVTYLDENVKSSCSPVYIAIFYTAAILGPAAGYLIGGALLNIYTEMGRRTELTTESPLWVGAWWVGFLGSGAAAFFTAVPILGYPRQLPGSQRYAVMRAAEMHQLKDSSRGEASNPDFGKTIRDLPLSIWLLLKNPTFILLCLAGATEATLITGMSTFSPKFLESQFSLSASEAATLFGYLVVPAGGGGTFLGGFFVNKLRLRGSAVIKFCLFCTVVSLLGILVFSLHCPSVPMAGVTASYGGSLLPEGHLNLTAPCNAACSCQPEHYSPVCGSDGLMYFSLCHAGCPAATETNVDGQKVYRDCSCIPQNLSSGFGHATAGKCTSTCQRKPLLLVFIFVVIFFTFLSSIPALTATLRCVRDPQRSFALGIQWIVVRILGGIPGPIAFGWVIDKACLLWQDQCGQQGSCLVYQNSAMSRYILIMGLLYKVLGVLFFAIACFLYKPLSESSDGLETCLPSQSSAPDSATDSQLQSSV


Experiments:
[1] = biological target: T1, Solute carrier organic anion transporter family member 3A1; test: (§1) TP_TRANSPORTER: uptake in Xenopus laevis oocytes; assay type: functional, cell-based; settings: oocyte
Summary of the method: (§2)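 Oocytes were injected with 5 ng of cRNA for human OATP1A2, 1C1, 2B1, 3A1 or 4A1, or with water, then cultured 3 days. Radioactivity was counted by scintillation, water-injected uptake was subtracted, and Km came from nonlinear regression of 12–15 oocytes.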

[2] = biological target: T2, Solute carrier organic anion transporter family member 1C1; test: as §1; assay type: functional, cell-based; settings: oocyte; summary of the method: as §2
[3] = biological target: T3, Solute carrier organic anion transporter family member 1A2; test: as §1; assay type: functional, cell-based, Oocyte; summary of the method: as §2
[4] = biological target: T4, Solute carrier organic anion transporter family member 2B1; test: as §1; assay type: functional, cell-based; settings: oocyte; summary of the method: as §2
[5] = biological target: T5, Solute carrier organic anion transporter family member 4A1; test: as §1; assay type: functional, cell-based; settings: oocyte; summary of the method: as §2
[6] = substrate: CCCCCCCC(=O)CC[C@@H]1[C@@H](C/C=C\CCCC(=O)O)[C@@H](O)C[C@H]1O; test: as §1; assay type: functional, cell-based, Oocyte; summary of the method: as §2

Molecule	Activity [1]	Activity [2]	Km ([3]; Xenopus laevis oocytes) [µM]	Activity [4]	Activity [5]	Activity ([3]; oocyte)	Km [6] [µM]
CCCCCCCC(=O)CC[C@@H]1[C@@H](C/C=C\CCCC(=O)O)[C@@H](O)C[C@H]1O [UNOPROSTONE]	is not a substrate [(-)]	is not a substrate [(-)]	93				
CCCCCCCC(=O)CC[C@@H]1[C@@H](C/C=C\CCCC(=O)OC(C)C)[C@@H](O)C[C@H]1O [UNOPROSTONE ISOPROPYL]	is not a substrate [(-)]	is not a substrate [(-)]		is not a substrate [(-)]	is not a substrate [(-)]	is not a substrate [(-)]	
Solute carrier organic anion transporter family member 4A1 (Homo sapiens) (protein) MPLHQLGDKPLTFPSPNSAMENGLDHTPPSRRASPGTPLSPGSLRSAAHSPLDTSKQPLCQLWAEKHGARGTHEVRYVSAGQSVACGWWAFAPPCLQVLNTPKGILFFLCAAAFLQGMTVNGFINTVITSLERRYDLHSYQSGLIASSYDIAACLCLTFVSYFGGSGHKPRWLGWGVLLMGTGSLVFALPHFTAGRYEVELDAGVRTCPANPGAVCADSTSGLSRYQLVFMLGQFLHGVGATPLYTLGVTYLDENVKSSCSPVYIAIFYTAAILGPAAGYLIGGALLNIYTEMGRRTELTTESPLWVGAWWVGFLGSGAAAFFTAVPILGYPRQLPGSQRYAVMRAAEMHQLKDSSRGEASNPDFGKTIRDLPLSIWLLLKNPTFILLCLAGATEATLITGMSTFSPKFLESQFSLSASEAATLFGYLVVPAGGGGTFLGGFFVNKLRLRGSAVIKFCLFCTVVSLLGILVFSLHCPSVPMAGVTASYGGSLLPEGHLNLTAPCNAACSCQPEHYSPVCGSDGLMYFSLCHAGCPAATETNVDGQKVYRDCSCIPQNLSSGFGHATAGKCTSTCQRKPLLLVFIFVVIFFTFLSSIPALTATLRCVRDPQRSFALGIQWIVVRILGGIPGPIAFGWVIDKACLLWQDQCGQQGSCLVYQNSAMSRYILIMGLLYKVLGVLFFAIACFLYKPLSESSDGLETCLPSQSSAPDSATDSQLQSSV							132
Solute carrier organic anion transporter family member 2B1 (Homo sapiens) (protein) MGPRIGPAGEVPQVPDKETKATMGTENTPGGKASPDPQDVRPSVFHNIKLFVLCHSLLQLAQLMISGYLKSSISTVEKRFGLSSQTSGLLASFNEVGNTALIVFVSYFGSRVHRPRMIGYGAILVALAGLLMTLPHFISEPYRYDNTSPEDMPQDFKASLCLPTTSAPASAPSNGNCSSYTETQHLSVVGIMFVAQTLLGVGGVPIQPFGISYIDDFAHNSNSPLYLGILFAVTMMGPGLAFGLGSLMLRLYVDINQMPEGGISLTIKDPRWVGAWWLGFLIAAGAVALAAIPYFFFPKEMPKEKRELQFRRKVLAVTDSPARKGKDSPSKQSPGESTKKQDGLVQIAPNLTVIQFIKVFPRVLLQTLRHPIFLLVVLSQVCLSSMAAGMATFLPKFLERQFSITASYANLLIGCLSFPSVIVGIVVGGVLVKRLHLGPVGCGALCLLGMLLCLFFSLPLFFIGCSSHQIAGITHQTSAHPGLELSPSCMEACSCPLDGFNPVCDPSTRVEYITPCHAGCSSWVVQDALDNSQVFYTNCSCVVEGNPVLAGSCDSTCSHLVVPFLLLVSLGSALACLTHTPSFMLILRGVKKEDKTLAVGIQFMFLRILAWMPSPVIHGSAIDTTCVHWALSCGRRAVCRYYNNDLLRNRFIGLQFFFKTGSVICFALVLAVLRQQDKEARTKESRSSPAVEQQLLVSGPGKKPEDSRV							91
